These results are taken from ChEMBL document CHEMBL1159071, “Discovery of 4-(5-methyloxazolo[4,5-b]pyridin-2-yl)-1,4-diazabicyclo[3.2.2]nonane (CP-810,123), a novel alpha 7 nicotinic acetylcholine receptor agonist for the treatment of cognitive disorders in schizophrenia: synthesis, SAR development, and in vivo efficacy in cognition models” (J Med Chem, 2010).

Molecules are shown by their SMILES. Activity calls are given as the source filed them.

By Kp is commonly meant the ratio of the level in a tissue or fluid to that in plasma or blood. Broadly, the half-life is the time needed for the level to fall by half in the phase considered. A low value points to fast loss. The logD is the decadic logarithm of the distribution of all forms, ionised or not, between an organic phase and buffer at a given pH. What is called Ki is a dissociation constant, usually derived from enzyme kinetics or from competition with a known ligand. The term EC50 denotes the concentration at which the effect is half-maximal.

The subject of data set [1] is Rattus norvegicus. The experiment in a line: Cognitive enhancement in Sprague-Dawley rat assessed as reversal of amphetamine-induced auditory sensory gating deficit at 0.03 mg/kg, sc. The format is functional, organism-based. Details: dose 0.03 mg/kg. In outline: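 Male Sprague-Dawley rats (250-300 g) under chloral hydrate (400 mg/kg ip), femoral vein cannulated. CA3 hippocampal field potential recorded; auditory-evoked responses averaged over 50 stimulus pairs at 10 s interstimulus interval. Gating disrupted by d-amphetamine 1 mg/kg iv; compound sc. Read-out is reversal of the amphetamine deficit; PBS vehicle; two-tailed paired t-test.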

A short description of data set [2]: Ratio of drug level in brain to plasma of rat at 1 mg/kg, sc after 40 mins. The following applies: brain and plasma.
A short description of data set [3]: Half life in human liver microsomes. It counts as ADME, Microsome. In outline: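 Stability in human liver microsomes.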
(Liver microsomes are a subcellular fraction often used to study metabolism.)

A short description of data set [4]: Lipophilicity, log D at pH 7.4. It counts as physicochemical. The following applies: buffer.
The target in data set [5] is T1, Muscarinic acetylcholine receptor M5 (Homo sapiens, UniProt P08912).
T1 sequence (P08912 whole entry): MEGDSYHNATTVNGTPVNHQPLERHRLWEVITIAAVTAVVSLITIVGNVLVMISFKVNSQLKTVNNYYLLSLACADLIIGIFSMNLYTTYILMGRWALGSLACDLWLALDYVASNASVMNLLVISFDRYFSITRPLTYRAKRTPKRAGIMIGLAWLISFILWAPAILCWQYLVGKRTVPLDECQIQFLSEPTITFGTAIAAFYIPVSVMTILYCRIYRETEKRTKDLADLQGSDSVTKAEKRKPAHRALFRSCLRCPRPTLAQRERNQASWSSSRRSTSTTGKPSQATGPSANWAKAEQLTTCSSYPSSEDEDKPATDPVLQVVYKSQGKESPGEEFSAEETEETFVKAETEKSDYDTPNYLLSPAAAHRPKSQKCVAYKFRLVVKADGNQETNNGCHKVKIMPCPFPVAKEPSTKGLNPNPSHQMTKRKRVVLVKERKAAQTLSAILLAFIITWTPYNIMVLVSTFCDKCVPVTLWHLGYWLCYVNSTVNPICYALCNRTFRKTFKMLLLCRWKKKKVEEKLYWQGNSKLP
The experiment in a line: Inhibition of muscarinic M5 receptor.

Data set [6] can be described thus: Permeability from apical to basolateral side in dog MDCK cells at 2 uM. It counts as ADME, cell-based, Canis lupus familiaris. The following applies: read-out: permeability. The procedure, abridged: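 MS quantification of apical-to-basolateral transfer of compound at 2 μM across contiguous MDCK cell monolayers.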
The target in data set [7] is T2, Muscarinic acetylcholine receptor M4 (Homo sapiens, UniProt P08173).
T2 sequence (P08173 whole entry): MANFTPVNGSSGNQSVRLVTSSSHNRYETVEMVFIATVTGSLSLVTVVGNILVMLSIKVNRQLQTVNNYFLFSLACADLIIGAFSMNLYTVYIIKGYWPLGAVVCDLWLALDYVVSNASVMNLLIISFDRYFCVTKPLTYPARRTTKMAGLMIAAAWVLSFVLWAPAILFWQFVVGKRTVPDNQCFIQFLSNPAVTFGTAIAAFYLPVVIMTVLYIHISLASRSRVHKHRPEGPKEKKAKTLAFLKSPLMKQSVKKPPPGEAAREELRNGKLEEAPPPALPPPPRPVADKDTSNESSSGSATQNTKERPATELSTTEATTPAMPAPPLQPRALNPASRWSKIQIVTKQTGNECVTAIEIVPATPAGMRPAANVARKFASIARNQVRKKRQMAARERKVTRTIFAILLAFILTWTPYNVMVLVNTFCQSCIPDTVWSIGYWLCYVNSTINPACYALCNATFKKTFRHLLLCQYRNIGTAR
The data set can be described thus: Inhibition of muscarinic M4 receptor.

Data set [8] can be described thus: Agonist activity at human alpha7 nAChR/mouse 5HT3 chimeric receptor expressed in SH-EP1 cells assessed as increase in intracellular calcium level. It counts as functional, cell-based. The procedure, abridged: (§1)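 α7-5HT3 chimera stably in SH-EP1 cells grown to confluence; loaded with Calcium Green 1 AM (2 μM final) 60 min at 37 °C. Compound added directly; calcium rise read by FLIPR (excitation 488 nm, emission >525 nm).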
In general terms: Calcium flux is commonly read through the fluorescence of an indicator in the cells.

In data set [9] the target is Neuronal acetylcholine receptor subunit alpha-7 (Rattus norvegicus, UniProt Q05941). The data set can be described thus: Displacement of [125I]BTX from rat alpha7 nicotinic acetylcholine receptor expressed in GH4C1 cells. It counts as cell-based, GH4-C1. In outline:
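GH4C1 membranes (20 mM HEPES, 118 mM NaCl, 4.5 mM KCl, 2.5 mM CaCl2, 1.2 mM MgSO4, pH 7.5) incubated 2 h at 37 °C with [125I]α-bungarotoxin 0.4 nM final. Nonspecific binding with 1 μM methyllycaconitine; filtration onto PEI-treated GF/B filters. Ki = IC50/(1+[L]/KD); six-point curves in triplicate; geometric mean with 95% CI.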

Data set [10] in a line: Agonist activity at human alpha7 nAChR/mouse 5HT3 chimeric receptor expressed in SH-EP1 cells assessed as increase in intracellular calcium level relative to 100 uM nicotine. It counts as functional. The procedure, abridged:
as §1

The test system of data set [11] is Rattus norvegicus. The data set can be described thus: Cognitive enhancement in Sprague-Dawley rat assessed as improvement of scopolamine-impaired performance at 0.32 mg/kg, sc administered 30 mins before scopolamine challenge by novel object recognition assay. The format is functional, organism-based. On the set-up: dose 0.32 mg/kg. In outline:
(§2)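 Rats habituated to the arena 3 min on day 1. Next day, 10-15 per group dosed sc with vehicle or compound, then 30 min later vehicle or (-)-scopolamine 0.2 mg/kg sc. After 30 min more, two identical objects shown 3 min; 2.5 h later one novel and one familiar object for 3 min. Exploration time per object, mean ± SEM.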

In another data set the test system is CHO. The experiment in a line: Toxicity in CHO cells assessed as induction of DNA fragments by in vitro micronucleus assay. It counts as cell-based, Cricetulus griseus. The note with it: chinese hamster.
In data set [12] the target is T3, 5-hydroxytryptamine receptor 3A (Mus musculus, UniProt P23979).
T3 sequence (P23979 whole entry): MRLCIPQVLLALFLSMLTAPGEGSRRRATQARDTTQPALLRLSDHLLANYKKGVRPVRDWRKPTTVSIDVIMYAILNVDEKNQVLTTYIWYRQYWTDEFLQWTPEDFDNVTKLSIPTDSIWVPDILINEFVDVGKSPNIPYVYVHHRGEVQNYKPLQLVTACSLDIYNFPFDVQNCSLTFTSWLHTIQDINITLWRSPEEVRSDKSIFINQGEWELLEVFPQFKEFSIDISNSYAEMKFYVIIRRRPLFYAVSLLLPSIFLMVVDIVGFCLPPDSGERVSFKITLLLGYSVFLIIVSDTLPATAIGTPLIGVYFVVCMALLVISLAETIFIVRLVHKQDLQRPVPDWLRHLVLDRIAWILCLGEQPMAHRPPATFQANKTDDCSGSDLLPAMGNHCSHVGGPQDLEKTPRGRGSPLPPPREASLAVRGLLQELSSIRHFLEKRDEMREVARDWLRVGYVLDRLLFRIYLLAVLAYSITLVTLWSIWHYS
The data set can be described thus: Displacement of [3H]LY278584 from mouse 5HT3 receptor expressed in HEK293 cells. The format is cell-based. In outline: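 Mouse 5-HT3A in HEK293 cell homogenate, 20 mM Tris-HCl pH 7.4 with 154 mM NaCl. [3H]LY278584 1 nM final; nonspecific binding with 10 μM ICS205-930; 60 min at 37 °C, then filtration onto PEI-soaked GF/B. Ki by Cheng-Prusoff; mean of three six-point curves in triplicate in one assay; tropisetron standard.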

Data set [13] deals with Rattus norvegicus. The data set can be described thus: Cognitive enhancement in Sprague-Dawley rat assessed as improvement of scopolamine-impaired performance at 1 mg/kg, sc administered 30 mins before scopolamine challenge by novel object recognition assay. On the set-up: dose 1 mg/kg. It counts as functional, organism-based. The procedure, abridged: as §2

Neuronal acetylcholine receptor subunit alpha-7, sequence (Q05941 whole entry): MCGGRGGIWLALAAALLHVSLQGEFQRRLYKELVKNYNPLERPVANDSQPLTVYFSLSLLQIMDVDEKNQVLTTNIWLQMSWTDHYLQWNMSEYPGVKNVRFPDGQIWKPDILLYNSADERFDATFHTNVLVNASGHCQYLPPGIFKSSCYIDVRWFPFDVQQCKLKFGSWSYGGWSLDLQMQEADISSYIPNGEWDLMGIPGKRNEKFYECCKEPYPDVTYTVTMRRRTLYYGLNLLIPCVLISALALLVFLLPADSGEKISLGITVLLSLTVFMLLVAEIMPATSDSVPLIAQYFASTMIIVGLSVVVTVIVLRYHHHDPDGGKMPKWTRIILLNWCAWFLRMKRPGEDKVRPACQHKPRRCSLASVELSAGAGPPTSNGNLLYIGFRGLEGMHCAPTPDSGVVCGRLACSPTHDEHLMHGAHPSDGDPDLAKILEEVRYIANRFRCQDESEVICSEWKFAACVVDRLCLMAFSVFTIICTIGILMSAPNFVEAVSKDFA

Turning to `Cc1ccc2oc(N3CCN4CCC3CC4)nc2n1`, the result in the data set with Rattus norvegicus [1], in the data set with Rattus norvegicus [11] and in the data set with Rattus norvegicus [13] was Active. For the same molecule, the Kp at 40 min in [2] worked out at 1.5. Besides, the half-life in data set [3] is above 2 h. This molecule returned a log distribution coefficient (logD) in [4] of 0.36. In addition, the Ki in data set [5] amounted to 5200 nM; in data set [7], 3000 nM; in data set [9] it was 13.5 nM; in data set [12], 269 nM. Besides, the Papp A→B at 2 µM in [6] turned out to be 18 ×10⁻⁶ cm/s. In addition, the EC50 in data set [8] stood at 244 nM. The Efficacy in data set [10] came out at 46%. Besides, the Activity result in the data set with CHO is “Non-toxic”.
